This is an account of results in publication PMC5563258 (Journal of medicinal chemistry, 2017).

Data set [1] deals with T1, D3R (Homo sapiens, UniProt P35462). The settings on record: BRET assay; cited from earlier work. A general note: In BRET a luciferase serves as donor, and the signal depends on an acceptor being close.
Data set [2] deals with T1, D3R. Kind of data set: β-arrestin recruitment assay. Format: cell-based. The note with it: Figure 2. The method, boiled down: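 HEK293T cells were transiently transfected (polyethylenimine) with D3R–Rluc8 (C-terminal), mVenus–β-arrestin 2 (N-terminal) and GRK2, and assayed ~48 h later. Cells in PBS + 5 mM glucose got coelenterazine H (5 µM) for 8 min, then test compound (final 10 pM–100 µM). BRET1 (510–540/485 nm) was read at 30 min, normalized to vehicle (0%) and dopamine (100%), and fitted sigmoidally.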

Data set [3] deals with T1, D3R. As to the kind of experiment: Go BRET activation assay. Format: cell-based. The note with it: for Functional efficacy class: Go BRET activation assay, Figure 1.
For data set [4] the following is noted: dogs; cited from earlier work.

T1 sequence (P35462 whole entry): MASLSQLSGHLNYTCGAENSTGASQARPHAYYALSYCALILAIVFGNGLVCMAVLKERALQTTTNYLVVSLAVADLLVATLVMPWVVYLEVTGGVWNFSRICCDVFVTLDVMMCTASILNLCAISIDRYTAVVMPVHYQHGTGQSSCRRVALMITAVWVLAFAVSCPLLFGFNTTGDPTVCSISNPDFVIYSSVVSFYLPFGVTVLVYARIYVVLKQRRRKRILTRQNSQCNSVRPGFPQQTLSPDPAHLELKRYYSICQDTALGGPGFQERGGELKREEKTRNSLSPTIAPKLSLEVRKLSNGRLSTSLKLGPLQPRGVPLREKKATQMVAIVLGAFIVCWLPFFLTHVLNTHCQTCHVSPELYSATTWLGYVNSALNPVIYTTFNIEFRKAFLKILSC

Turning to `Clc1cccc(N2CCNCC2)c1Cl` [2,3-diCl-phenylpiperazine, 1-(2,3-dichlorophenyl)piperazine], the “Emax (% of dopamine efficacy)” value on D3R [1] is listed as 57.3%.
Take `O=C(NCC[C@@H](O)CN1CCN(c2cccc(Cl)c2Cl)CC1)c1cnc2ccccc2c1` [(R)-4, (R)-N-(4-(4-(2,3-Dichlorophenyl)piperazin-1-yl)-3-hydroxybutyl)quinoline-3-carboxamide]: the Functional efficacy class entry at D3R [2] is given as “antagonists”.
In the case of `O=C(NCC[C@@H](O)CN1CCN(c2cccc(Cl)c2Cl)CC1)c1cc2ccccc2[nH]1` [(R)-9], the Functional efficacy class result at D3R [2] is listed as “antagonists”.
Take `O=C(NCC[C@H](O)CN1CCN(c2cccc(Cl)c2Cl)CC1)c1cnc2ccccc2c1` [(S)-4, (S)-N-(4-(4-(2,3-Dichlorophenyl)piperazin-1-yl)-3-hydroxybutyl)quinoline-3-carboxamide]: the Functional efficacy class result on D3R [2] and at D3R [3] was “partial agonists” each time.
`CC[C@H](O)CN1CCN(c2cccc(Cl)c2Cl)CC1` [(S)-6, (S)-1-(4-(2,3-Dichlorophenyl)piperazin-1-yl)butan-2-ol]: the Functional efficacy class result on D3R [2] and at D3R [3] was “partial agonists” throughout.
With `O=C(NCC[C@H](O)CN1CCN(c2cccc(Cl)c2Cl)CC1)c1cc2ccccc2[nH]1` [(S)-9], the Functional efficacy class entry at D3R [2] and on D3R [3] was “partial agonists” each time.
Broadly, the Emax is the size of the effect at its maximum, as opposed to the concentration needed. With `O=C(NCCCCN1CCN(c2cccc(Cl)c2Cl)CC1)c1cc2ccccc2[nH]1` [Compound 10], the Emax on D3R [3] (HEK-293T, read-out: Emax (% of dopamine efficacy)) was determined as 16%.
Take `Cc1ncoc1-c1nnc(SCCCN2CC3CC3(c3ccc(C(F)(F)F)cc3F)C2)n1C` (centres unmarked) [GSK598,809, 1-(2-fluoro-4-trifluoromethyl-phenyl)-3-{3-[4-methyl-5-(4-methyl-oxazol-5-yl)-4H-[1,2,4]triazol-3-ylsulfanyl]-propyl}-3-aza-bicyclo[3.1.0]hexane]: the “Effect on cocaine-mediated increases in blood pressure and heart rate” value in data set [4] was “potentiate cocaine-mediated increases in blood pressure and heart rate”.
